# Shown are actives, neighbours in structure and some others; about 1.8% of the full set was active somewhere.
# HTRA1 inh: HTRA1 serine protease inhibitors, primary screen, biochemical, fluorescence polarization, HTS; Q92743; recombinant HTRA1, FP-rhodamine activity-based probe; inhibition, % at 5.96 µM; 0.5% of 340,000 active; AID 504803, 2011; in the data active means inhibition above about 36%
# SIAE primary: human SIAE inhibitors, primary screen, biochemical, fluorescence polarization, FP-Rh probe, 1536-well HTS | AID 1053197, 2014 | 0.69% of 370,000 active | SIAE FP-Rh probe binding | inhibition, % at 9.66 µM;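 active means inhibition above a cutoff: mean of compounds within the control limits plus 3 SD of those, cut at about 17% in these data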
# Target sequence (Q9HAT2 whole entry, looked up): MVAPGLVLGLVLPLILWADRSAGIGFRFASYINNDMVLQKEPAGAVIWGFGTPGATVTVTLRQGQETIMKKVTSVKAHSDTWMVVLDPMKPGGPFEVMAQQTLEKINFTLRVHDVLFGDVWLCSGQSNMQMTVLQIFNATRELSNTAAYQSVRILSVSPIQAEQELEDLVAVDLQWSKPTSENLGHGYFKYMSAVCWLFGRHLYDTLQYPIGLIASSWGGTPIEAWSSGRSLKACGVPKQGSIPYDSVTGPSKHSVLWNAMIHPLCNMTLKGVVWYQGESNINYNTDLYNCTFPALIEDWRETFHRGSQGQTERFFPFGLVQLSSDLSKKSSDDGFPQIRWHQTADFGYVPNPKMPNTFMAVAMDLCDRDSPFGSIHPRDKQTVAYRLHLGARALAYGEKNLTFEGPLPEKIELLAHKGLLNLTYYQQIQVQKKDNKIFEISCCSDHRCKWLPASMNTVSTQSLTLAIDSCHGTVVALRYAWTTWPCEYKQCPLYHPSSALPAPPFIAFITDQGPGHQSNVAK
# PME-1 primary: PME-1 inhibitors via competitive probe labeling, primary screen, biochemical, fluorescence polarization, FP-Rh probe, HTS; inhibition, % at 5.9 µM; Protein phosphatase methylesterase 1 (Homo sapiens), Q9Y570; 0.53% of 320,000 active; recombinant PME-1;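 active means inhibition above the campaign mean of all compounds plus 3 SD, cut at about 26% in these data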;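 further: competitive labeling of PME-1 active site by serine hydrolase directed probe; inhibitors block probe labeling so polarization falls and inhibition rises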
# mABHD4 FP: ABHD4 inhibitors, primary screen, biochemical, fluorescence polarization, mouse; purified mABHD4, FP-Rh probe fluorescence polarization; inhibition, % at 8.92 µM; 0.54% of 370,000 active;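 active means inhibition exceeding the mean over every tested compound plus 3 SD, cut at about 30% in these data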
#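 Doses – 8.92 µM, single dose · Material – wild-type mouse ABHD4 protein · Replication – single well per compound (singlicate) · Measure – percent inhibition of probe binding, normalized to plate controls · Schedule – 45 min compound pre-incubation plus 60 min probe step, 25 °C · Detection – fluorescence polarization with parallel and perpendicular emission, 525/598 nm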
# Fam108B inh: mouse Fam108B serine hydrolase inhibitors, primary screen, counter-screen for RBBP9 inhibitor project, biochemical, fluorescence polarization. inhibition, % at 9.51 µM. 0.33% of 300,000 active. recombinant Fam108B, FP-Rh probe fluorescence polarization. AID 1947, 2009;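 active means inhibition above the screen mean inhibition plus 3 SD, computed separately per campaign, cut at about 18% in these data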;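 further: inhibitors lower polarization as less probe binds the enzyme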
# TCR CD3 inh: inhibitors of human TCR-CD3 interaction, primary screen, biochemical, fluorescence, TAMRA-labeled TCR probe; 0.37% of 360,000 active; inhibition, % at 9.4 µM; AID 651800, 2012; T-cell receptor (TCR); in the data active means inhibition above about 19%;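 further: recombinant mutant TCR 2C K166C tagged with TAMRA read by polarization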
# SIAE confirm: human SIAE inhibitors, retest, confirmation, biochemical, fluorescence polarization, FP-Rh probe, triplicate; shares compounds with SIAE primary; SIAE FP-Rh activity-based probe; inhibition, % at 9.66 µM; 13% of 2,300 active;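 active means mean inhibition of the replicates above the hit cutoff set in the primary screen, cut at about 17% in these data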;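 further: inhibitors lower polarization as more probe stays unbound to SIAE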
# A number is an active result; 0 = inactive; - = no result given.
SMILES,HTRA1 inh,SIAE primary,PME-1 primary,mABHD4 FP,Fam108B inh,TCR CD3 inh,SIAE confirm
O=C1[C@@H]2Cc3c([nH]c4ccccc34)CN2C(=O)CN1CCCO,0,18,0,0,0,0,0
Cc1ccc(OCC(=O)Nc2cccc(S(=O)(=O)N3CCOCC3)c2)c([N+](=O)[O-])n1,0,0,0,0,0,0,-
COc1ccc(N2CCN(C(=O)CSc3nnnn3C3CC3)CC2)cc1,0,19,0,0,-,0,0
O=C(Cc1c[nH]c2ccccc12)Nc1ccc(Nc2cccnc2)c(-c2ccc(Cl)c(Cl)c2)c1,-,0,-,0,-,0,-
CC1(C(=O)NS(=O)(=O)c2cccc(C#N)c2)CCN1C(=O)CC1CCCCC1 (configuration not stated),-,0,-,0,-,0,-
C/C(=N\NC(=O)c1ccc([N+](=O)[O-])cc1)c1cc2ccccc2oc1=O,0,17.3,0,0,0,0,0
O=C(Nc1ccc2ccccc2c1)NC1CCCCN(Cc2cccc(Cl)c2)C1=O (configuration not stated),-,0,-,0,-,-,-
O=C(O)c1ccc(S(=O)(=O)NC2CCCc3ccccc32)cc1 (configuration not stated),0,0,0,0,0,0,-
COc1ccc(OCC(=O)Nc2cc(S(=O)(=O)N3CCCC3)ccc2OCC(F)(F)F)cc1,0,39.9,-,0,-,0,0
Cc1cc(C)cc(NC(=S)NCc2ccc3[nH]c4c(c3c2)CCCC4)c1,0,17,0,0,0,0,0
O=C(NNc1ccnc2cc(Cl)ccc12)C1CCCCC1,0,0,0,0,0,0,-
Nc1sc2c(c1C(=O)NCCc1ccccc1)CCC2,0,0,0,0,0,0,-
CNC(=S)N/N=C/c1cn(CCOc2cccc(OC)c2)c2ccccc12,0,22,0,0,0,0,0
CC(C)N1Cc2nnn(Cc3ccccc3)c2-c2cc(N3CCCC3)ccc2S1(=O)=O,-,0,-,0,-,-,-
Nc1nnc2cc(Br)ccc2n1,0,0,-,0,-,0,-
CC(C)NC(=O)c1cc(C2CCCCN2S(=O)(=O)c2cccs2)on1 (configuration not stated),-,0,-,0,-,0,-
O=C1CC(c2ccccc2)c2cc(O)ccc2O1 (configuration not stated),0,0,0,0,0,0,-
CCOC(=O)COc1cc(N2C(=O)CSCC2=O)c(Cl)cc1Cl,0,71.5,0,0,0,0,0
Cc1c(C(=O)N2CCN(c3ccccn3)CC2)cccc1[N+](=O)[O-],0,18,0,0,0,0,0
COC(=O)[C@]12C[C@H](CC(=O)NCCCN3CCCC3=O)C(=O)N(Cc3ccco3)C1=C[C@H](C(C)C)O[C@@H]2C1CC1,-,0,-,0,-,-,-
Cc1ccc([N+](=O)[O-])cc1NC(=O)C1CCCC1,0,0,0,0,0,0,-
C(=N\Nc1nc(Nc2ccccc2)nc(N2CCOCC2)n1)/c1c[nH]c2ccccc12,-,19,0,0,0,0,24
COc1cc(/C=N\NC(=O)c2ccc(-c3ccccc3)cc2)cc(OC)c1OC(C)=O,0,23,-,0,-,0,0
Nc1ccc(NC(=S)Nc2ccccc2)cc1,0,17.2,-,0,-,0,0
Cc1cc(N=Cc2c(O)n(-c3cccc(C(F)(F)F)c3)c(=O)c3ccccc23)no1,0,21,0,0,0,0,0
CCOC(=O)[C@]12CCCC=C1N(Cc1ccc(Cl)cc1Cl)C(=O)[C@H](CC(=O)N1CCN(C(=O)C3CC3)CC1)C2,-,0,-,0,-,0,-
O=C(O)c1ccc(-c2cccc(Cl)c2)o1,0,18,0,0,0,0,0
CCn1nc(NS(=O)(=O)c2ccc(NC(C)=O)cc2)c2cc3cccc(C)c3nc21,0,18,0,0,0,0,0
CCN1C(=O)/C(=C2/Sc3ccccc3N2CC)S/C1=N\c1ncn[nH]1,0,19,34,0,0,0,0
